From PubChem
Sampled rows, rich in hits. Any-hit rate of the full collection: about 5.9%.
GASC1 inh: blocks human GASC-1 (KDM4C) demethylase activity. Q9H3R0. GST-KDM4C 2-372, H3K9me3 peptide, LANCE TR-FRET. inhibition, % at 12.5 µM. hit rate 0.15% among 96,000;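 active = mean replicate inhibition above about 25%, with at least 55% of replicates also reaching it, limit read from the data, passing the limit was not always enough; inconclusive = only one of those two conditions met; inactive = neither condition met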
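System – N-terminal GST-fused human GASC-1 (KDM4C) fragment, residues 2-372 · Input – enzyme final amount 10 nM · Technique – LANCE TR-FRET, Eu antibody, ULight-streptavidin, EDTA, ex 340 nm, em 618/671 nm · Medium – HEPES buffer, pH 7.5, plus ascorbate · Incubation – enzyme reaction 30 min, then detection 60 min, both room temperature · Reagent – H3K9me3 peptide with Fe(II)/2OG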
Pf Dd2 inh: P. falciparum Dd2 growth inhibition | SYBR Green, 72 h; active compounds read low | activity change, % at 10 µM | hit rate 2.3% among 94,000; in the data active = activity change below about -80%; inconclusive = no clear call, values can overlap the other calls
T cruzi growth-1: T. cruzi proliferation inhibition | T. cruzi beta-gal in NIH3T3, GalScreen luminescence, 90 h | inhibition, % at 8.34 µM | hit rate 5.9% among 77,000;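 active = mean inhibition above about 93%, with at least 55% of replicates each passing it, limit read from the data, passing the limit was not always enough; inconclusive = only one of those two conditions holds; inactive = neither condition holds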
IDH1 R132H inh: inhibitors of human IDH1 R132H; O75874; IDH1 R132H reductase, diaphorase/resazurin fluorescence, 60 min; inhibition, % at 10 µM; hit rate 0.18% among 70,000; AID 624101; in the data active = inhibition above about 34%; inconclusive = no clear call, values can overlap the other calls; inactive = below about 11%
Target sequence (O75874 whole entry R132H): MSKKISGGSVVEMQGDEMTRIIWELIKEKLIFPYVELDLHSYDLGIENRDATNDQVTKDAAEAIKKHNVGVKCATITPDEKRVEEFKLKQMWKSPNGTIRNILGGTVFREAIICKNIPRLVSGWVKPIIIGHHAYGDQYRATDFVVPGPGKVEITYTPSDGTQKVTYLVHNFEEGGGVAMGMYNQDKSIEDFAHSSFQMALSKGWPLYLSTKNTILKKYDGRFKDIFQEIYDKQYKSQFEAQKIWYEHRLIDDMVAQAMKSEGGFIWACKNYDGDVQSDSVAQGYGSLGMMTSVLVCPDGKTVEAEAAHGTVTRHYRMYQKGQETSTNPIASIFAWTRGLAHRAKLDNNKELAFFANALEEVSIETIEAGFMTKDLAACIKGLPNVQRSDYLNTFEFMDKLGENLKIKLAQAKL
T cruzi growth-2: blocks T. cruzi growth in NIH3T3 host cells. shares compounds with T cruzi growth-1. T. cruzi beta-gal in NIH3T3, GalScreen luminescence, 90 h. inhibition, % at 8.35 µM. hit rate 72% among 5,600. AID 651739;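 active = mean replicate inhibition above about 95% and at least 55% of replicates individually reaching it, limit read from the data; inconclusive = only one of the two criteria is met; inactive = neither criterion is met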
T cruzi growth-3: Trypanosoma cruzi proliferation inhibition; shares compounds with T cruzi growth-1; T. cruzi beta-gal in NIH3T3, GalScreen luminescence, 90 h; inhibition, % at 2.09 µM; hit rate 21% among 5,600; AID 651740;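 active = mean inhibition above about 95%, with at least 55% of replicates also reaching it, limit read from the data; inconclusive = meets just one of the two conditions; inactive = meets neither condition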
NIH3T3 tox: kills mouse NIH/3T3 fibroblasts; hit rate 14% among 5,600; cytotoxicity (signal decrease), % at 8.35 µM; NIH/3T3 viability, CellTiter-Glo ATP luminescence, 90 h; AID 651742; shares compounds with T cruzi growth-1;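 active = mean signal decrease across replicates above about 35% based on untreated-well scatter, with enough replicates individually passing, limit read from the data; inconclusive = no rule stated though some were filed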
NIH3T3 tox 2: cytotoxicity in mouse NIH/3T3 fibroblasts. hit rate 56% among 5,600. NIH/3T3 viability, CellTiter-Glo ATP luminescence, 90 h. AID 651744. shares compounds with T cruzi growth-1. inhibition, % at 24.9 µM;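 active = mean loss of cell viability signal at or above a set limit, and enough replicates individually reaching it; inconclusive = meets only the mean limit or only the replicate share; inactive = meets neither condition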
Hits are given with their value; – = inactive; ? = inconclusive; · = no result shown; ! = not confirmed by another sample.

SMILES | GASC1 inh | Pf Dd2 inh | T cruzi growth-1 | IDH1 R132H inh | T cruzi growth-2 | T cruzi growth-3 | NIH3T3 tox | NIH3T3 tox 2
Cn1cnc(S(=O)(=O)N2CCCCN3[C@H](CO)[C@@H](c4ccc(-c5ccc(F)cc5)cc4)[C@H]3C2)c1 | – | – | – | · | · | · | · | ·
C[C@@H]1CN([C@@H](C)CO)C(=O)c2cc(C#CCC3CCCC3)cnc2O[C@H]1CN(C)C(=O)CC1CC1 | – | – | 100 | – | ? | – | – | 39
COc1ccc(S(=O)(=O)Nc2ccc3c(c2)C(=O)N([C@H](C)CO)C[C@H](C)[C@@H](CN(C)C(=O)NC2CCCCC2)OCCCC[C@H](C)O3)cc1 | – | – | – | · | · | · | · | ·
CNC[C@H]1Oc2cc(C#Cc3ccccn3)ccc2S(=O)(=O)N([C@@H](C)CO)C[C@@H]1C | – | – | 101 | – | 111 | – | – | –
O=C(C1CCCCC1)N1C[C@H]2[C@@H](c3ccccc31)[C@@H](CO)N2Cc1ccccc1Cl | – | – | 101.4 | · | 102.6 | – | – | –
COc1ccc(NC(=O)Nc2ccc3c(c2)C(=O)N([C@@H](C)CO)C[C@H](C)[C@@H](CN(C)C(=O)Nc2ccc(F)cc2)OCCCC[C@H](C)O3)cc1 | – | – | 109 | · | 100 | – | – | –
COc1ccccc1-c1ccc2c(c1)[C@H]1[C@H](CCN1C(=O)C1CCC1)[C@@H](CO)N2 | – | – | · | · | · | · | · | ·
C[C@@H]1CN([C@@H](C)CO)C(=O)c2cc(NC(=O)Nc3cccc4ccccc34)ccc2O[C@@H](C)CCCCO[C@@H]1CN(C)C(=O)c1ccccc1 | – | – | – | · | · | · | · | ·
CCC(=O)Nc1ccc2c(c1)C(=O)N(C)C[C@H](OC)[C@@H](C)CN[C@H](C)CO2 | – | – | – | – | · | · | · | ·
CN1c2ccc(-c3cccc(F)c3)cc2[C@@H]2[C@@H](CCN2S(=O)(=O)c2cccc(F)c2)[C@@H]1CO | – | – | 102 | · | 98 | – | 59 | 105
C[C@H]1CN([C@@H](C)CO)C(=O)c2cccc(NC(=O)c3ccc(-c4nccs4)cc3)c2O[C@@H]1CN(C)Cc1ccc(C(F)(F)F)cc1 | – | – | 109 | – | – | – | – | 84
C[C@@H]1CCCCO[C@H](CN(C)S(=O)(=O)c2ccc(F)cc2)[C@@H](C)CN([C@@H](C)CO)C(=O)c2cc(NC(=O)c3ccccc3)ccc2O1 | – | -84.2 | · | – | · | · | · | ·
CCc1csc(N2[C@H](C#N)[C@H](c3ccc(-c4ccc(F)cc4)cc3)[C@@H]2CO)n1 | – | – | 102 | · | 101 | 110 | – | 37
O=C(Nc1cccc(F)c1)N[C@H]1CC[C@H](CCNS(=O)(=O)c2cccc(Cl)c2)O[C@@H]1CO | – | – | 152.1 | – | – | – | – | –
CO[C@H]1CN(C)C(=O)c2ccc(NC(=O)C3CC3)cc2OC[C@@H](C)N(C(=O)CN2CCOCC2)C[C@@H]1C | – | – | – | – | · | · | · | ·
C[C@@H]1CCCCO[C@@H](CN(C)Cc2ccc(Cl)c(Cl)c2)[C@@H](C)CN([C@H](C)CO)C(=O)c2cc(NC(=O)CCCCCC(=O)Nc3ccccc3N)ccc2O1 | – | – | · | – | · | · | · | ·
COc1cccc(NC(=O)N(C)C[C@@H]2Oc3cc(C#Cc4ccncc4)ccc3S(=O)(=O)N([C@@H](C)CO)C[C@H]2C)c1 | – | – | – | – | · | · | · | ·
CO[C@@H]1CN(C)C(=O)c2cc(NC(=O)C3CCOCC3)ccc2OC[C@@H](C)N(Cc2ccc(F)cc2)C[C@H]1C | – | – | – | – | · | · | · | ·
COc1ccc(NC(=O)Nc2ccc3c(c2)C(=O)N([C@H](C)CO)C[C@H](C)[C@H](CN(C)Cc2ccc(C(F)(F)F)cc2)OCCCC[C@@H](C)O3)cc1 | – | – | – | · | · | · | · | ·
O=C(C[C@@H]1CC[C@H]2[C@@H](COC[C@@H](O)CN2C(=O)c2cccnc2)O1)NCc1ccccc1 | – | – | – | · | · | · | · | ·
Cn1cnc(S(=O)(=O)N2CCCCN3[C@H](CO)[C@@H](c4ccc(-c5ccccc5)cc4)[C@H]3C2)c1 | – | – | 98 | · | – | – | – | –
CCC(=O)N1[C@@H](C#N)[C@@H](c2ccccc2-c2cccc(C)c2)[C@@H]1CO | – | – | · | · | · | · | · | ·
COc1ccc(-c2ccc3c(c2)[C@@H]2[C@@H](CCN2C(=O)c2ccc(F)cc2)[C@H](CO)N3C)cc1 | – | – | – | · | · | · | · | ·
COc1cc(O)cc(OC)c1/C=N/NC(=O)CCCCCCC(=O)NO | · | · | · | – | · | · | · | ·
COc1ccc2c3c([nH]c2c1)[C@H](CO)N(C(=O)CN(C)C)CC31CN(Cc2ccncc2)C1 | – | – | · | · | · | · | · | ·
SMILES | GASC1 inh | Pf Dd2 inh | T cruzi growth-1 | IDH1 R132H inh | T cruzi growth-2 | T cruzi growth-3 | NIH3T3 tox | NIH3T3 tox 2
C[C@@H]1CCCCO[C@H](CN(C)S(=O)(=O)c2ccc(Cl)cc2)[C@H](C)CN([C@H](C)CO)C(=O)c2cc(NS(=O)(=O)c3ccccc3)ccc2O1 | – | – | – | – | · | · | · | ·
N#C[C@@H]1[C@H](c2ccc(C3=CCCCC3)cc2)[C@@H](CO)N1S(=O)(=O)c1cccc(F)c1 | – | – | 98 | · | ? | – | – | 104
COC(=O)C[C@H]1CC[C@H]2[C@H](COc3ccc(NS(=O)(=O)c4ccc(F)cc4)cc3C(=O)N2C)O1 | – | – | 97.1 | · | – | – | – | –
COc1ccc(C#Cc2ccc([C@@H]3[C@H](CO)N4CCCCN(C(=O)Nc5ccc(F)cc5)C[C@@H]34)cc2)cc1 | – | – | 111 | · | 105 | 109 | 119 | 103
CCc1csc(N2[C@H](CO)[C@@H](c3ccc(-c4cccc(F)c4)cc3)[C@@H]2C#N)n1 | – | – | – | · | · | · | · | ·
C[C@@H]1CCCCO[C@@H](CN(C)S(=O)(=O)c2ccccc2)[C@H](C)CN([C@@H](C)CO)C(=O)c2cc(NC(=O)Nc3ccc(F)cc3)ccc2O1 | – | – | 103.9 | – | 106.8 | – | – | –
COc1ccc(C#Cc2cnc3c(c2)C(=O)N([C@H](C)CO)C[C@H](C)[C@@H](CN(C)C(=O)Nc2cccc(OC)c2)O3)cc1 | – | – | 110.0! | – | 96.2 | – | – | 29.0
CO[C@H]1CN(C)C(=O)c2cc(NS(=O)(=O)c3cccc(F)c3)ccc2OC[C@H](C)N(Cc2cc(F)ccc2F)C[C@H]1C | – | – | 114.7 | – | 108.1 | – | – | 105.3
